Laboratory results taken from ChEMBL document CHEMBL4513216, “Probing the Open Global Health Chemical Diversity Library for Multistage-Active Starting Points for Next-Generation Antimalarials” (ACS Infect Dis, 2020).

Assay: Toxicity liver stage against HepG2, at 10uM
Type: cell-based
Design: test concentration 10 uM, cell line HepG2-A16-CD81EGFP
Details: human, HepG2-A16-CD81EGFP cells; read-out: INHIBITION
Procedure, shortened: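 Uninfected HepG2-A16-CD81EGFP cells, 3 × 10^3 per well, 1536-well, plated on prespotted compound at 10 μM final, parasite-free screening media added to match infected plates; puromycin 10 μM positive, DMSO 0.5% negative; run in parallel with 48 h PbLuc assay at 37 °C, 5% CO2; viability by CellTiter-Glo luminescence, normalized to controls.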

Compound	cytotoxicity at 10 µM
COCC(=O)N[C@H](C)c1c(-c2ccc(OC)cc2)noc1C(=O)O	0.588%
CCn1cc(-c2nn3c(C(F)(F)F)nnc3s2)cn1	-12.3%
CC1CCc2[nH]c(=O)c(C(=O)N3CCc4ccccc4C3)cc2C1 (stereo not given)	-6.77%
CCN(c1ccsc1C(=O)N1CCCCC1)S(=O)(=O)c1ccccc1	9.78%
CCC(C)NC(=O)c1nnn(-c2ccc(Br)cc2)n1 (stereo not given)	5.81%
O=C(O)CC(CC(=O)N(Cc1ccsc1)C1CC1)c1cccs1 (stereo not given)	7.8%
Cc1nsc(C(=O)NCCc2ccc(F)cc2)n1	-6.92%
O=C(c1ccsc1)N1C[C@@H]2CCN(C(=O)c3cccc(F)c3)[C@@H]2C1	1.47%
Cc1cnc(N2CC(C(=O)N3CCOCC3)C3(CCOCC3)C2)nc1 (stereo not given)	4.47%
CN1CCN([C@@H]2CN(C(=O)c3ccsc3)[C@@H]3CCCO[C@H]23)CC1	6.74%
O=C(Nc1cnn(Cc2ccc(F)cc2Cl)c1)C1CC1	-4.83%
Cc1nc2[nH]cnc(Nc3cnn(C)c3)c-2n1	5.59%
Cn1ncc(C(=O)N2CCN(S(C)(=O)=O)CC2)c1Cl	7.58%
COc1cc(-c2n[nH]c(CCN)n2)cc(OC)c1OC	-0.297%
Cc1nc(N2CCCC2)ncc1-c1cc(O)nc(N2CCCC2)n1	6.79%
CN1CCN(C(=O)CCn2nnc3ccccc32)CC(C(N)=O)C1 (stereo not given)	2.24%
Cc1cc(Cc2ccccc2C)cc(C2CCCNC2)n1 (stereo not given)	-3.59%
CC(C)CC(NC(=O)c1cccs1)c1nc2cccnc2n1C (stereo not given)	7.27%
Cc1nn(C)cc1NC(=O)CC1CCN(C(=O)Cc2ccccc2)CC1	1.96%
O=C1CCC[C@]2(CN(S(=O)(=O)C3CCCCC3)C[C@H]2c2cccnc2)N1	-12.4%
Cc1cc(C)nc(N2CCOC(C)(C(=O)N(C)C)C2)n1 (stereo not given)	-3.04%
Cc1cc(C(=O)NCCc2c(C)nn(C)c2C)nc(N2CCCCC2)n1	-16%

Compound	cytotoxicity at 10 µM
Cc1nc(CCC(N)=O)cc(C2CCNCC2)n1	-15.1%
O=C(N[C@@H]1CN(Cc2cccc3[nH]ccc23)C[C@H]1O)c1cscn1	-2.86%
Cc1cccc(NCC(=O)NC2(C#N)CCCC2)c1C(=O)N1CCCC1	-0.69%
Cc1ccc(C(C)NC(=O)Cc2c(C)nc3cc(=O)[nH]n3c2C)s1 (stereo not given)	-0.159%
CN(C)CCN(Cc1ccc(Cl)cc1)C(=O)c1ccn(C)c(=O)c1	-5.22%
O=C(Cc1ccon1)N(CCC(F)(F)F)C1CCCC1	-9.36%
Cc1ccc(S(N)(=O)=O)cc1C(=O)NC1CCN(C2CC2)CC1	13.3%
COc1c(Cl)cc(Cl)cc1CN1CCC(C(N)=O)C1 (stereo not given)	11.9%
COc1cccc(CC(=O)NCCc2nnc3n2CCCCC3)c1	-18.4%
Cc1cc(C)n(C2CN(Cc3nc4cc(Cl)ccc4n3C)C2)n1	-2.35%
Cn1c(CN2CCCC(N3CCCCCC3)C2)cc(=O)n(C)c1=O (stereo not given)	-1.85%
CC(NC(=O)Nc1cccnc1N1CCOCC1)c1ccccn1 (stereo not given)	0.456%
O=C(NC1CCCOc2cc(Cl)ccc21)c1ccc(=O)[nH]n1 (stereo not given)	1.5%
Cc1ccsc1C(Cc1ccccc1)NC(=O)CSCC(N)=O (stereo not given)	8.13%
COCc1nc2cc(NCc3ncc[nH]3)ccc2o1	-4.52%
Cc1cccc(NC(=O)[C@@H]2CCCN2Cc2nc(C)c(C)o2)n1	-4.34%
CNC(=O)CS(=O)(=O)Cc1coc(-c2cccc(F)c2)n1	1.28%
COC(=O)NCC(=O)N1CCc2cc(Cl)cc(Cl)c2C1	0.598%
O=C(NCC1(CO)CC1)NC(c1nccs1)C1CC1 (stereo not given)	1.23%
O=C(c1cccc(F)c1Cl)N(CCO)CC1CC1	0.684%
c1ccc(-c2nnc(CNCC3CCCN3c3cccnn3)o2)cc1 (stereo not given)	-10.5%
CN(Cc1nnc(C2CC2)n1C)C1CCN(CCc2ccncc2)C1 (stereo not given)	-4.56%

Compound	cytotoxicity at 10 µM
CCOc1ncccc1NC(=O)c1cccs1	0.932%
CNC(=O)c1cccc(CCNc2ccc(C#N)cn2)c1	-3.67%
COc1ccc(F)cc1C[S+]([O-])CC(=O)NCc1ccccc1 (stereo not given)	-8.97%
Cc1cc(C)cc(NC(=O)CC2CN(Cc3ccccc3)CCO2)c1 (stereo not given)	-8.46%
CNC(=O)CN(C(=O)c1cc(C(C)C)no1)c1cccc(F)c1	9.77%
CC(C)(CCS(C)(=O)=O)CNC(=O)NC1CCCCC1(C)C (stereo not given)	11.3%
Cc1ccc(NC(=O)c2ncc(C(N)=O)cc2Cl)cc1F	-3.53%
O=C(NCC(CO)Cc1ccc(Cl)cc1)c1ccncc1F (stereo not given)	-4.84%
O=S(=O)(Cc1ccc(F)c(Cl)c1)NCCOc1cccnc1	-49.9%
Cc1cnn(CCCNC2Cc3ccccc3C2)c1	3.34%
COc1ccccc1C1(CNc2ncc(S(N)(=O)=O)s2)CC1	-3.6%
Cc1cc(C)c(CNC(=O)NCc2nnc3n2CCCC3)c(=O)[nH]1	-5.34%
CCc1noc(CN(C)C(=O)COc2cc(Cl)cc(Cl)c2)n1	-0.966%
O=S(=O)(Cc1ccc(F)c(Cl)c1)NC(CO)c1ccco1 (stereo not given)	-3.49%
Cc1nn(C)c(C)c1CCC(=O)Nc1cn(C)c(=O)n(C)c1=O	20.6%
CCSCCC(=O)Nc1ncn(Cc2cccnc2)n1	25.1%
COc1cccc(S(=O)(=O)CCN2CCCCC2)c1	2.37%
Cc1ccc(CC(=O)NC(C)C(=O)N2CCS(=O)(=O)CC2)cc1 (stereo not given)	1.73%
COCC(=O)N(C)Cc1ccc(Cl)c(Cl)c1	-5.13%
CS(=O)(=O)N1CCO[C@@H]2CN(C(=O)N3CCOCC3)CC[C@@H]2C1	-105%
Cc1noc(C)c1C(=O)N1C[C@@H]2C[C@@H](c3ccncn3)O[C@@H]2C1	-70%
CCn1ncnc1CN1CCC(CNC(=O)c2cccnc2O)C1 (stereo not given)	7.06%

Compound	cytotoxicity at 10 µM
CN(Cc1cccnc1)c1nc(-c2ccccn2)nc2c1CCNCC2	3.64%
CC(C)(C)c1cc(=O)[nH]c(-c2ccccc2CN2CCC[C@@H](O)C2)n1	-43.3%
COCCn1ccnc1C1CCN(c2cccc(C(=O)O)n2)CC1	-2.74%
Cc1cccc(C(Nc2nccc(-c3ccc(C)nc3C)n2)C2CC2)n1 (stereo not given)	0.74%
CCN(CC)C(=O)[C@@H]1C[C@@H](N)CN1C(=O)c1cc2c([nH]c1=O)CCC2	-2.79%
Cc1n[nH]c(C)c1C(N)C(=O)NCCc1csc(C(C)C)n1 (stereo not given)	-8.64%
Cc1cc(CNCC2(O)CCCN(CCCc3ccccc3)C2=O)n[nH]1 (stereo not given)	-2.4%
Cn1c(Cn2cccn2)nnc1C1CCN(Cc2ccccc2Cl)CC1	-0.4%
COc1cccc(C2CCCN2C(=O)c2cc3c(nc2OC)CCC3)c1 (stereo not given)	-10.2%
O=C(c1ccc2c(c1)OCO2)N1C[C@@H](CN2CCCCC2)[C@@H](CO)C1	-4.06%
COc1cccc(-c2noc(-c3ccc(N4CC(N)C4)nc3)n2)c1OC	-4.8%
CCCSc1nc(O)c(CC)c(=O)n1-c1ccccc1	2.77%
CC(O)CN1CCc2onc(-c3ccccc3F)c2C1 (stereo not given)	0.963%
CCCN1CC2(CCN(C)CC2)CC1C(=O)NCCn1ccc(C)n1 (stereo not given)	-5.64%
COCc1cc(CN(C)C(=O)c2c[nH]nc2-c2cccc(F)c2)n[nH]1	0.445%
O=C(O)c1ccnc(-c2ccnc(NCCc3cscn3)n2)c1	0.852%
COc1cc(N2CCC(c3nccn3CCCN(C)C)CC2)nc(N)n1	-7.41%
O=C(N[C@H]1CN(c2ccncc2)C[C@@H]1C1CC1)C1CCOCC1	-11.8%
Cc1cc(N2CCCN(C(C(=O)O)c3cccc(C)c3F)CC2)ccn1 (stereo not given)	-2.11%
COCCNS(=O)(=O)c1ccc2c(c1)CCN(C(=O)c1cncn1C)C2	9.65%
N#Cc1ccc(C2CC(=O)Nc3c2cnn3C2CCCC2)cc1 (stereo not given)	13.2%
CCn1cnnc1C1CCN(C(=O)c2cc(C)n(CC)c2C)CC1	-6.08%

Compound	cytotoxicity at 10 µM
N#Cc1cccc(CN2CCCC2Cn2cccn2)c1 (stereo not given)	-2.78%
O=C(N1CCCC(n2cncn2)C1)C1(c2cccc(F)c2)CCC1 (stereo not given)	0.322%
CCc1nnsc1C(=O)N1CCCC(n2nc(C)nc2C)C1 (stereo not given)	4.63%
Cc1ccc(CN(C)C(=O)c2scnc2C)cc1	-6.8%
CC(=O)N1CCCN(C(=O)NCCCn2cncn2)CC1	-10.1%
CCOc1ccccc1C(CC(=O)Nc1ccccn1)NC(C)=O (stereo not given)	-3.95%
O=C(N1CCOCC1)N1CCN(CC(O)c2ccc(F)cc2)CC1 (stereo not given)	-2.42%
Cc1cc(CN(C)C(=O)c2ccc(Cl)c(N3CCCC3=O)c2)no1	-14.5%
CCOc1ccnc(N2CCN(C(=O)c3cn[nH]c3C)CC2)n1	3.54%
CC(NC(=O)NCCCO)c1ccc2c(c1)NC(=O)CO2 (stereo not given)	-3.05%
O=C(c1cncc2ccccc12)N1CCC[C@@H]1CO	2.37%
NC(=O)Cn1cc(NC(=O)N2CCCC2)cn1	-8.67%
Cc1nn(C)c(C)c1C1CCCN1C(=O)c1cc[nH]n1 (stereo not given)	1.35%
CC(NC(=O)NCCCNS(C)(=O)=O)c1ccncc1 (stereo not given)	1.08%
O=C(NC1CCCC1)c1ccnc(C2CCNCC2)c1	-11.3%
Cc1ncsc1C(=O)NCC1CCC2(CCNCC2)CO1 (stereo not given)	19.1%
CN1CCC(c2n[nH]c3ncccc23)C1 (stereo not given)	-20.1%
CN1CCN([C@@H]2CCN(CC3CCOC3)[C@H]2Cc2cnn(C)c2)CC1 (stereo not given in full)	5.25%
Cc1ccc(CN2CC(C(=O)N3CCCC3)C3(CCOCC3)C2)s1 (stereo not given)	-0.152%
Cc1ccc(CN2C[C@@H]3[C@@H](C(=O)N4CCCC4)CCS(=O)(=O)[C@@H]3C2)cc1	0.411%
CO[C@H]1CCN(Cc2ccccn2)[C@@H]2CN(Cc3ccco3)C[C@H]12	-7.76%
C=C1C(C)(C)[C@@H]2CC[C@]1(C(=O)N1CCC(n3cc(CCO)nn3)CC1)C2	-4.28%
